In brackets after ≈: the same amount, converted by molar mass.
Experiments:
Type in all cases: functional
Escherichia coli [1] = experiment: Ratio of LD99 for Escherichia coli K-12 DM4100 to MIC for Escherichia coli K-12 DM4100
Procedure, shortened: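 MIC: 10^4 to 10^5 cells/ml incubated at 37°C in LB broth with serial 2-fold quinolone dilutions. Lethality: midlog cultures grown aerobically at 37°C and exposed to quinolone for 2 h, then plated on drug-free agar overnight for CFU. Survival is expressed as percent of CFU at drug addition.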

Escherichia coli [2] = experiment: Bactericidal activity against Escherichia coli K-12 DM4100 after 2 hrs in presence of protein synthesis inhibitor chloramphenicol treated 10 mins before compound challenge
Procedure, shortened: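 Midlog E. coli grown aerobically at 37°C in LB. Chloramphenicol added to 20 μg/ml 10 min before quinolone, then 2 h further incubation. Cells diluted in growth medium and plated on drug-free agar, then incubated overnight at 37°C for CFU counts. Percent survival is relative to CFU at quinolone addition.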

Escherichia coli [3] = experiment: Bacteriostatic activity against Escherichia coli K-12 DM4100
Procedure, shortened: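 MIC by broth dilution: E. coli K-12 DM4100 at 10^4 to 10^5 cells/ml in LB liquid medium with serial 2-fold dilutions of quinolone, incubated at 37°C. Drug stock dilutions made in sterile distilled water.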

| Compound | Ratio (Escherichia coli [1]) | LD99 (Escherichia coli [2]) | MIC (Escherichia coli [3]) |
| --- | --- | --- | --- |
| CCC1CN(c2c(F)cc3c(=O)c(C(=O)O)cn(C4CC4)c3c2OC)CCN1 (stereo not given) | 5 | 0.8 µg/mL | 0.16 mg/L (≈ 0.411 µM) |
| COc1c(N2CCNCC2)c(F)cc2c(=O)c(C(=O)O)cn(C3CC3)c12 | 1.3 | 0.04 µg/mL | 0.031 mg/L (≈ 0.0858 µM) |
| CCN1CCN(c2c(F)cc3c(=O)c(C(=O)O)cn4c3c2OC[C@@H]4C)CC1 | 2 | 1.5 µg/mL | 0.75 mg/L (≈ 2 µM) |
| CCC1CN(c2c(F)cc3c(=O)c(C(=O)O)cn4c3c2OC[C@@H]4C)CCN1 (stereo not given in full) | 2 | 0.5 µg/mL | 0.25 mg/L (≈ 0.666 µM) |
| CC1CN(c2c(F)cc3c(=O)c(C(=O)O)cn4c3c2OC[C@@H]4C)CCN1 (stereo not given in full) | 2.4 | 0.74 µg/mL | 0.31 mg/L (≈ 0.858 µM) |
| CCN1CCN(c2c(F)cc3c(=O)c(C(=O)O)cn(C4CC4)c3c2OC)CC1 | 1.4 | 0.14 µg/mL | 0.1 mg/L (≈ 0.257 µM) |
| COc1c(N2CCN(C)CC2)c(F)cc2c(=O)c(C(=O)O)cn(C3CC3)c12 | 3.2 | 0.2 µg/mL | 0.062 mg/L (≈ 0.165 µM) |
| C[C@H]1COc2c(N3C[C@@H]4CCCN[C@@H]4C3)c(F)cc3c(=O)c(C(=O)O)cn1c23 | 2 | 0.25 µg/mL | 0.125 mg/L (≈ 0.323 µM) |
| COc1c(N2CCNC(C)C2)c(F)cc2c(=O)c(C(=O)O)cn(C3CC3)c12 (stereo not given) [GATIFLOXACIN] | 5 | 0.2 µg/mL | 0.04 mg/L (≈ 0.107 µM) |
| C[C@H]1COc2c(N3CCN(C)CC3)c(F)cc3c(=O)c(C(=O)O)cn1c23.C[C@H]1COc2c(N3CCN(C)CC3)c(F)cc3c(=O)c(C(=O)O)cn1c23.O [LEVOFLOXACIN] | 4 | 0.8 µg/mL | 0.2 mg/L |
| CN1CCN(c2c(F)cc3c(=O)c(C(=O)O)cn4c3c2OCN4C)CC1 [MARBOFLOXACIN] | 3 | 0.06 µg/mL | 0.02 mg/L (≈ 0.0552 µM) |
| COc1c(N2C[C@@H]3CCCN[C@@H]3C2)c(F)cc2c(=O)c(C(=O)O)cn(C3CC3)c12 [MOXIFLOXACIN] | 4 | 0.5 µg/mL | 0.125 mg/L (≈ 0.311 µM) |
| C[C@H]1COc2c(N3CCNCC3)c(F)cc3c(=O)c(C(=O)O)cn1c23 [N-DESMETHYL LEVOFLOXACIN] | 1.2 | 1.2 µg/mL | 1 mg/L (≈ 2.88 µM) |
| C[C@H]1COc2c(C3(N)CC3)c(F)cc3c(=O)c(C(=O)O)cn1c23 [PAZUFLOXACIN] | 4 | 0.08 µg/mL | 0.02 mg/L (≈ 0.0628 µM) |
| CN1CCN(c2c(F)cc3c(=O)c(C(=O)O)cn4c3c2SCC4)CC1 [RUFLOXACIN] | 7 | 7 µg/mL | 1 mg/L (≈ 2.75 µM) |
